Test results reported in ChEMBL document CHEMBL3407339, “A novel series of thiazolyl-pyrazoline derivatives: synthesis and evaluation of antifungal activity, cytotoxicity and genotoxicity” (Eur J Med Chem, 2015).
Converted amounts (≈) assume the structure as drawn.

How the values were obtained:
[1] = test system: Nakaseomyces glabratus; test: Antifungal activity against Candida glabrata clinical isolate after 48 hrs by broth microdilution assay; type: functional
In short: (§1)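 Broth microdilution of DMSO stocks serially diluted in sterile water (4 to 0.0039 mg/mL). Yeasts grown on SDA at 37 °C for 24 h, suspended in double-strength PDB at 10⁵ spores/mL. Incubated at 37 °C for 48 h, then sprayed with 0.5% aqueous TTC. MIC = lowest concentration inhibiting visible growth. Ketoconazole reference.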

[2] = test system: Candida albicans; test: Antifungal activity against Candida albicans ATCC 90028 after 48 hrs by broth microdilution assay; type: functional; details: ATCC 90028, 48 h; in short: as §1
[3] = test system: Candida tropicalis; test: Antifungal activity against Candida tropicalis NRLL Y 12968 after 48 hrs by broth microdilution assay; type: functional; details: NRLL Y 12968, 48 h; in short: as §1
[4] = test system: Pichia kudriavzevii; test: Antifungal activity against Candida krusei NRLL Y 7179 after 48 hrs by broth microdilution assay; type: functional; details: NRLL Y 7179, 48 h; in short: as §1
[5] = test system: [Candida] zeylanoides; test: Antifungal activity against Candida zeylanoides NRLL Y 1774 after 48 hrs by broth microdilution assay; type: functional; details: Dujonia zeylanoides, NRLL Y 1774, 48 h; in short: as §1
[6] = test system: Candida parapsilosis; test: Antifungal activity against Candida parapsilosis NRLL Y 12696 after 48 hrs by broth microdilution assay; type: functional; details: Lodderomyces parapsilosis, NRLL Y 12696, 48 h; in short: as §1
[7] = test system: Aspergillus flavus; test: Antifungal activity against Aspergillus flavus NRRL 980 after 72 hrs by broth microdilution assay; type: functional; details: NRRL 980, 72 h
In short: (§2)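 Compounds dissolved in DMSO, diluted in sterile distilled water from 4 to 0.0039 mg/mL. Molds grown on PDA at 25 °C for 5 days, suspended in double-strength PDB at 10⁵ spores/mL. Incubated at 25 °C for 72 h; mycelial growth read under stereo microscope. MIC = lowest concentration inhibiting visible growth. Ketoconazole reference.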

[8] = test system: Aspergillus niger; test: Antifungal activity against Aspergillus niger ATCC 1094 after 72 hrs by broth microdilution assay; type: functional; details: ATCC 1094, 72 h; in short: as §2
[9] = test system: Aspergillus parasiticus; test: Antifungal activity against Aspergillus parasiticus NRRL 465 after 72 hrs by broth microdilution assay; type: functional; details: NRRL 465, 72 h; in short: as §2
[10] = test system: Fusarium solani; test: Antifungal activity against Fusarium solani NRRL 13414 after 72 hrs by broth microdilution assay; type: functional; details: NRRL 13414, 72 h; in short: as §2
[11] = test system: Salmonella typhimurium; test: Mutagenicity in Salmonella typhimurium TA98 at 0.156 mg/ml after 48 hrs by AMES MPF assay in presence of Sprague-Dawley rat liver microsomal S9 fraction relative to baseline; type: toxicity, organism-based; details: salmonella enterica subsp. enterica serovar typhimurium
In short: (§3)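 Ames MPF fluctuation test with TA98/TA100. Overnight cultures (37 °C, 14–16 h) mixed with exposure medium; ±Aroclor-1254-induced rat liver S9 (final 4.5% v/v). Compounds in DMSO, 0.156–5 mg/mL. 90 min exposure at 37 °C, then indicator medium; 48 wells per concentration, 48 h at 37 °C, in triplicate. Yellow wells counted; fold induction over baseline (mean + 1 SD of zero-dose control).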

[12] = test system: Salmonella typhimurium; test: Mutagenicity in Salmonella typhimurium TA98 at 0.3125 mg/ml after 48 hrs by AMES MPF assay in presence of Sprague-Dawley rat liver microsomal S9 fraction relative to baseline; type: toxicity, organism-based; details: salmonella enterica subsp. enterica serovar typhimurium; in short: as §3
[13] = test system: Salmonella typhimurium; test: Mutagenicity in Salmonella typhimurium TA98 at 0.625 mg/ml after 48 hrs by AMES MPF assay in presence of Sprague-Dawley rat liver microsomal S9 fraction relative to baseline; type: toxicity, organism-based; details: salmonella enterica subsp. enterica serovar typhimurium; in short: as §3
[14] = test system: Salmonella typhimurium; test: Mutagenicity in Salmonella typhimurium TA98 at 1.25 mg/ml after 48 hrs by AMES MPF assay in presence of Sprague-Dawley rat liver microsomal S9 fraction relative to baseline; type: toxicity, organism-based; details: salmonella enterica subsp. enterica serovar typhimurium; in short: as §3
[15] = test system: Salmonella typhimurium; test: Mutagenicity in Salmonella typhimurium TA98 at 2.5 mg/ml after 48 hrs by AMES MPF assay in presence of Sprague-Dawley rat liver microsomal S9 fraction relative to baseline; type: toxicity, organism-based; details: salmonella enterica subsp. enterica serovar typhimurium; in short: as §3
[16] = test system: Salmonella typhimurium; test: Mutagenicity in Salmonella typhimurium TA98 at 5 mg/ml after 48 hrs by AMES MPF assay in presence of Sprague-Dawley rat liver microsomal S9 fraction relative to baseline; type: toxicity, organism-based; details: salmonella enterica subsp. enterica serovar typhimurium; in short: as §3
[17] = test system: Salmonella typhimurium; test: Mutagenicity in Salmonella typhimurium TA98 at 0.156 mg/ml after 48 hrs by AMES MPF assay in absence of Sprague-Dawley rat liver microsomal S9 fraction relative to baseline; type: toxicity, organism-based; details: salmonella enterica subsp. enterica serovar typhimurium; in short: as §3
[18] = test system: Salmonella typhimurium; test: Mutagenicity in Salmonella typhimurium TA98 at 0.3125 mg/ml after 48 hrs by AMES MPF assay in absence of Sprague-Dawley rat liver microsomal S9 fraction relative to baseline; type: toxicity, organism-based; details: salmonella enterica subsp. enterica serovar typhimurium; in short: as §3
[19] = test system: Salmonella typhimurium; test: Mutagenicity in Salmonella typhimurium TA98 at 0.625 mg/ml after 48 hrs by AMES MPF assay in absence of Sprague-Dawley rat liver microsomal S9 fraction relative to baseline; type: toxicity, organism-based; details: salmonella enterica subsp. enterica serovar typhimurium; in short: as §3
[20] = test system: Salmonella typhimurium; test: Mutagenicity in Salmonella typhimurium TA98 at 1.25 mg/ml after 48 hrs by AMES MPF assay in absence of Sprague-Dawley rat liver microsomal S9 fraction relative to baseline; type: toxicity, organism-based; details: salmonella enterica subsp. enterica serovar typhimurium; in short: as §3
[21] = test system: Salmonella typhimurium; test: Mutagenicity in Salmonella typhimurium TA98 at 2.5 mg/ml after 48 hrs by AMES MPF assay in absence of Sprague-Dawley rat liver microsomal S9 fraction relative to baseline; type: toxicity, organism-based; details: salmonella enterica subsp. enterica serovar typhimurium; in short: as §3
[22] = test system: Salmonella typhimurium; test: Mutagenicity in Salmonella typhimurium TA98 at 5 mg/ml after 48 hrs by AMES MPF assay in absence of Sprague-Dawley rat liver microsomal S9 fraction relative to baseline; type: toxicity, organism-based; details: salmonella enterica subsp. enterica serovar typhimurium; in short: as §3
[23] = test system: Salmonella typhimurium; test: Mutagenicity in Salmonella typhimurium TA100 at 0.156 mg/ml after 48 hrs by AMES MPF assay in presence of Sprague-Dawley rat liver microsomal S9 fraction relative to baseline; type: toxicity, organism-based; details: salmonella enterica subsp. enterica serovar typhimurium; in short: as §3
[24] = test system: Salmonella typhimurium; test: Mutagenicity in Salmonella typhimurium TA100 at 0.3125 mg/ml after 48 hrs by AMES MPF assay in presence of Sprague-Dawley rat liver microsomal S9 fraction relative to baseline; type: toxicity, organism-based; details: salmonella enterica subsp. enterica serovar typhimurium; in short: as §3
[25] = test system: Salmonella typhimurium; test: Mutagenicity in Salmonella typhimurium TA100 at 0.625 mg/ml after 48 hrs by AMES MPF assay in presence of Sprague-Dawley rat liver microsomal S9 fraction relative to baseline; type: toxicity, organism-based; details: salmonella enterica subsp. enterica serovar typhimurium; in short: as §3
[26] = test system: Salmonella typhimurium; test: Mutagenicity in Salmonella typhimurium TA100 at 1.25 mg/ml after 48 hrs by AMES MPF assay in presence of Sprague-Dawley rat liver microsomal S9 fraction relative to baseline; type: toxicity, organism-based; details: salmonella enterica subsp. enterica serovar typhimurium; in short: as §3
[27] = test system: Salmonella typhimurium; test: Mutagenicity in Salmonella typhimurium TA100 at 2.5 mg/ml after 48 hrs by AMES MPF assay in presence of Sprague-Dawley rat liver microsomal S9 fraction relative to baseline; type: toxicity, organism-based; details: salmonella enterica subsp. enterica serovar typhimurium; in short: as §3
[28] = test system: Salmonella typhimurium; test: Mutagenicity in Salmonella typhimurium TA100 at 5 mg/ml after 48 hrs by AMES MPF assay in presence of Sprague-Dawley rat liver microsomal S9 fraction relative to baseline; type: toxicity, organism-based; details: salmonella enterica subsp. enterica serovar typhimurium; in short: as §3
[29] = test system: Salmonella typhimurium; test: Mutagenicity in Salmonella typhimurium TA100 at 0.156 mg/ml after 48 hrs by AMES MPF assay in absence of Sprague-Dawley rat liver microsomal S9 fraction relative to baseline; type: toxicity, organism-based; details: salmonella enterica subsp. enterica serovar typhimurium; in short: as §3
[30] = test system: Salmonella typhimurium; test: Mutagenicity in Salmonella typhimurium TA100 at 0.3125 mg/ml after 48 hrs by AMES MPF assay in absence of Sprague-Dawley rat liver microsomal S9 fraction relative to baseline; type: toxicity, organism-based; details: salmonella enterica subsp. enterica serovar typhimurium; in short: as §3
[31] = test system: Salmonella typhimurium; test: Mutagenicity in Salmonella typhimurium TA100 at 0.625 mg/ml after 48 hrs by AMES MPF assay in absence of Sprague-Dawley rat liver microsomal S9 fraction relative to baseline; type: toxicity, organism-based; details: salmonella enterica subsp. enterica serovar typhimurium; in short: as §3
[32] = test system: Salmonella typhimurium; test: Mutagenicity in Salmonella typhimurium TA100 at 1.25 mg/ml after 48 hrs by AMES MPF assay in absence of Sprague-Dawley rat liver microsomal S9 fraction relative to baseline; type: toxicity, organism-based; details: salmonella enterica subsp. enterica serovar typhimurium; in short: as §3
[33] = test system: Salmonella typhimurium; test: Mutagenicity in Salmonella typhimurium TA100 at 2.5 mg/ml after 48 hrs by AMES MPF assay in absence of Sprague-Dawley rat liver microsomal S9 fraction relative to baseline; type: toxicity, organism-based; details: salmonella enterica subsp. enterica serovar typhimurium; in short: as §3
[34] = test system: Salmonella typhimurium; test: Mutagenicity in Salmonella typhimurium TA100 at 5 mg/ml after 48 hrs by AMES MPF assay in absence of Sprague-Dawley rat liver microsomal S9 fraction relative to baseline; type: toxicity, organism-based; details: salmonella enterica subsp. enterica serovar typhimurium; in short: as §3
[35] = test system: A549; test: Antiproliferative activity against human A549 cells after 24 hrs by XTT assay; type: functional, cell-based; details: A549, 24 h
In short: (§4)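 A549 cells in RPMI and NIH/3T3 cells in DMEM, each with fetal calf serum, antibiotics and 7.5% NaHCO₃, at 37 °C, 5% CO₂. Seeded at 20,000 cells/well, 24 h, then compounds added in medium at 500–3.9 doses (final DMSO <0.1%) for 24 h. XTT read after 3 h at 480 nm (ref 680 nm). IC₅₀ by non-linear regression; triplicates; cisplatin control.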

[36] = Cytotoxicity against mouse NIH/3T3 cells after 24 hrs by XTT assay; type: cell-based; details: NIH3T3, 24 h; in short: as §4

MIC [1] [µg/mL] | MIC [2] [µg/mL] | MIC [3] [µg/mL] | MIC [4] [µg/mL] | MIC [5] [µg/mL] | MIC [6] [µg/mL] | MIC [7] [µg/mL] | MIC [8] [µg/mL] | MIC [9] [µg/mL] | MIC [10] [µg/mL] | SMILES | fold change (FC) [11] | fold change (FC) [12] | fold change (FC) [13] | fold change (FC) [14] | fold change (FC) [15] | fold change (FC) [16] | fold change (FC) [17] | fold change (FC) [18] | fold change (FC) [19] | fold change (FC) [20] | other results
125 (≈ 246 µM) | 500 (≈ 984 µM) | 500 (≈ 984 µM) | 1000 (≈ 1970 µM) | 500 (≈ 984 µM) | 500 (≈ 984 µM) | 125 (≈ 246 µM) | 250 (≈ 492 µM) | 250 (≈ 492 µM) | 250 (≈ 492 µM) | Fc1ccc(C2CC(c3ccc(Cl)s3)=NN2c2nc(-c3ccc(C(F)(F)F)cc3)cs2)cc1 (configuration not stated) | 0.87 | 0.55 | 1.09 | 0.22 | 0.33 | 0.98 | 0 | 0.33 | 0.67 | 0.67 | fold change (FC) [21]: 0; fold change (FC) [22]: 0.67; fold change (FC) [23]: 2.08; fold change (FC) [24]: 2.31; fold change (FC) [25]: 2.54; fold change (FC) [26]: 2.77; fold change (FC) [27]: 2.31; fold change (FC) [28]: 2.31; fold change (FC) [29]: 0.67; fold change (FC) [30]: 1; fold change (FC) [31]: 1.33; fold change (FC) [32]: 3; fold change (FC) [33]: 1.33; fold change (FC) [34]: 2.67; IC50 [35]: > 500 µg/mL; IC50 [36]: > 500 µg/mL
125 (≈ 284 µM) | 250 (≈ 568 µM) | 250 (≈ 568 µM) | 250 (≈ 568 µM) | 250 (≈ 568 µM) | 250 (≈ 568 µM) | 125 (≈ 284 µM) | 250 (≈ 568 µM) | 250 (≈ 568 µM) | 250 (≈ 568 µM) | Fc1ccc(C2CC(c3ccc(Cl)s3)=NN2c2nc(-c3ccccc3)cs2)cc1 (configuration not stated) | 1.63 | 0.68 | 1.08 | 0.68 | 0.27 | 0.41 | 0 | 0 | 0.67 | 0 | fold change (FC) [21]: 0; fold change (FC) [22]: 0.67; fold change (FC) [23]: 1.85; fold change (FC) [24]: 3.23; fold change (FC) [25]: 2.77; fold change (FC) [26]: 4.62; fold change (FC) [27]: 3.46; fold change (FC) [28]: 4.38; fold change (FC) [29]: 0; fold change (FC) [30]: 0.32; fold change (FC) [31]: 0.96; fold change (FC) [32]: 1.28; fold change (FC) [33]: 2.88; fold change (FC) [34]: 0.96; IC50 [35]: > 500 µg/mL; IC50 [36]: > 500 µg/mL
